Data reported in ChEMBL document CHEMBL1122829, “Antimicrobial and cytotoxic properties of 9,10-dihydrophenanthrenes: structure-activity studies on juncusol” (J Med Chem, 1985).
≈ marks a conversion by molar mass, not a printed value. Blank lines part the entries; values can stand above or below the compound they belong to. Calls of active or inactive are those of the source. The rule behind the calls is not given here.

What was measured:
Staphylococcus aureus [1] = test: In vitro antimicrobial activity against, Staphylococcus aureus ATCC 13709 tested at 100-0.1 ug/mL; i=Inactive at highest concentration; format: functional, organism-based
Procedure, shortened: (§1)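 Agar dilution/streak method; MIC (μg/mL) read as lowest concentration inhibiting growth. Each organism was streaked on agar plates holding serial dilutions of test agent over the range given in the line. "i" means no inhibition at the top concentration tested.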

Candida albicans [2] = test: In vitro antimicrobial activity against Candida albicans ATCC 10231, tested at 100-0.1 ug/mL; i=Inactive at highest concentration; format: functional, organism-based; procedure, shortened: as §1
Klebsiella pneumoniae [3] = test: In vitro antimicrobial activity against,Klebsiella pneumoniae ATCC 10031 tested at 100-0.1 ug/mL; i=Inactive at highest concentration; format: functional, organism-based; procedure, shortened: as §1
[4] = tested on: Mycolicibacterium smegmatis; test: In vitro antimicrobial activity against Mycobacterium smegmatis ATCC 607 tested at 100-0.1 ug/mL; i=Inactive at highest concentration; format: functional, organism-based; procedure, shortened: as §1
[5] = tested on: Mycolicibacterium smegmatis; test: In vitro antimicrobial activity against Mycobacterium smegmatis ATCC 607,tested at 100-0.1 ug/mL; format: functional; procedure, shortened: as §1
Staphylococcus aureus [6] = test: In vitro antimicrobial activity against Staphylococcus aureus ATCC 13709,tested at 100-0.1 ug/mL; format: functional; procedure, shortened: as §1
Candida albicans [7] = test: In vitro antimicrobial activity against Candida albicans ATCC 10231, tested at 100-0.1 ug/mL; format: functional; procedure, shortened: as §1
Klebsiella pneumoniae [8] = test: In vitro antimicrobial activity against Klebsiella pneumoniae ATCC 10031,tested at 100-0.1 ug/mL; i=Inactive at highest concentration; format: functional, organism-based; procedure, shortened: as §1
Klebsiella pneumoniae [9] = test: In vitro antimicrobial activity against Klebsiella pneumoniae ATCC 10031,tested at 100-0.1 ug/mL; format: functional; procedure, shortened: as §1
Staphylococcus aureus [10] = test: In vitro antimicrobial activity against, Staphylococcus aureus ATCC 13709,tested at 100-0.1 ug/mL; format: functional; procedure, shortened: as §1
L1210 [11] = test: In vitro cytotoxic activity against,L-1210 mouse lymphocytic leukemia cell culture (ATCC CCL-219); format: functional, cell-based
Procedure, shortened: (§2)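 L1210 (ATCC 219) cells: 1×10^4 cells per well seeded in DMEM with 5% bovine serum and grown 48 h at 37 °C under 5% CO2. Agent was added from a 10 mg/mL stock in 95% ethanol via 2× medium and incubated a further 48 h. The nonadherent cells were dispersed by pipetting, diluted in balanced salts solution and counted by hemocytometer or Coulter counter. IC50 is the dose giving 50% of control count.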

Homo sapiens = organism: Homo sapiens; test: In vitro cytotoxic activity against, human lymphoblastic leukemia cell culture (CCRF-CEM); format: functional
B16 [12] = test: In vitro cytotoxic activity against,B-16 mouse melanoma (B-16); format: functional, cell-based
Procedure, shortened: (§3)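 B16 cells: 1×10^4 cells per well seeded in DMEM with 5% bovine serum and grown 48 h at 37 °C under 5% CO2. Agent was added from a 10 mg/mL stock in 95% ethanol via 2× medium and incubated a further 48 h. Cells were detached with 0.01% trypsin/0.1% EDTA in PBS for 5 min at 37 °C and counted. IC50 is the dose giving 50% of control cell count, taken from count versus concentration plots.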

Klebsiella pneumoniae [13] = test: In vitro antimicrobial activity against Klebsiella pneumoniae ATCC 10031,tested at 100-0.1 ug/mL; Inactive at highest concentration; format: functional, organism-based; procedure, shortened: as §1
Klebsiella pneumoniae [14] = test: In vitro antimicrobial activity against Klebsiella pneumoniae ATCC 10031 tested at 25-0.1 ug/mL; i=Inactive at highest concentration; format: functional, organism-based; procedure, shortened: as §1
[15] = tested on: Mycolicibacterium smegmatis; test: In vitro antimicrobial activity against Mycobacterium smegmatis ATCC 607 tested at 25-0.1 ug/mL; format: functional; procedure, shortened: as §1
L1210 [16] = test: In vitro cytotoxic activity against L-1210 mouse lymphocytic leukemia cell culture (ATCC CCL-219); format: functional, cell-based; procedure, shortened: as §2
Candida albicans [17] = test: In vitro antimicrobial activity against Candida albicans ATCC 10231 tested at 25-0.1 ug/mL; i=Inactive at highest concentration; format: functional, organism-based; procedure, shortened: as §1
Staphylococcus aureus [18] = test: In vitro antimicrobial activity against, Staphylococcus aureus ATCC 13709 tested at 25-0.1 ug/mL; format: functional
Procedure, shortened: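 Agar-dilution/streak assay giving the MIC in μg/mL, run against S. aureus ATCC 13709 within a seven-organism panel.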

B16 [19] = test: In vitro cytotoxic activity against B-16 mouse melanoma (B-16); format: functional, cell-based; procedure, shortened: as §3
Staphylococcus aureus [20] = test: In vitro antimicrobial activity against, Staphylococcus aureus ATCC 13709,tested at 100-0.1 ug/mL; i=Inactive at highest concentration; format: functional, organism-based; procedure, shortened: as §1
Klebsiella pneumoniae [21] = test: In vitro antimicrobial activity against Klebsiella pneumoniae ATCC 10031,tested at 50-0.1 ug/mL; i=Inactive at highest concentration; format: functional, organism-based; procedure, shortened: as §1
[22] = tested on: Mycolicibacterium smegmatis; test: In vitro antimicrobial activity against Mycobacterium smegmatis ATCC 607,tested at 50-0.1 ug/mL; format: functional; procedure, shortened: as §1
Staphylococcus aureus [23] = test: In vitro antimicrobial activity against, Staphylococcus aureus ATCC 13709,tested at 50-0.1 ug/mL;; format: functional; procedure, shortened: as §1
Candida albicans [24] = test: In vitro antimicrobial activity against Candida albicans ATCC 10231, tested at 50-0.1 ug/mL; i=Inactive at highest concentration; format: functional, organism-based; procedure, shortened: as §1
Staphylococcus aureus [25] = test: In vitro antimicrobial activity against, Staphylococcus aureus ATCC 13709,tested at 50-0.1 ug/mL; format: functional; procedure, shortened: as §1
Candida albicans [26] = test: In vitro antimicrobial activity against Candida albicans ATCC 10231, tested at 25-0.1 ug/mL; i=Inactive at highest concentration; format: functional, organism-based; procedure, shortened: as §1
Staphylococcus aureus [27] = test: In vitro antimicrobial activity against, Staphylococcus aureus ATCC 13709,tested at 25-0.1 ug/mL; format: functional; procedure, shortened: as §1
Klebsiella pneumoniae [28] = test: In vitro antimicrobial activity against Klebsiella pneumoniae ATCC 10031,tested at 25-0.1 ug/mL; i=Inactive at highest concentration; format: functional, organism-based; procedure, shortened: as §1
[29] = tested on: Mycolicibacterium smegmatis; test: In vitro antimicrobial activity against Mycobacterium smegmatis ATCC 607,tested at 25-0.1 ug/mL; format: functional; procedure, shortened: as §1
[30] = tested on: Mycolicibacterium smegmatis; test: In vitro antimicrobial activity against Mycobacterium smegmatis ATCC 607,tested at 100-0.1 ug/mL; i=Inactive at highest concentration; format: functional, organism-based; procedure, shortened: as §1

MIC (Staphylococcus aureus [1]): inactive
MIC (Candida albicans [2]): inactive
MIC (Klebsiella pneumoniae [3]): inactive
MIC [4]: inactive
SMILES: C=Cc1c(C)c(OC)cc2c1-c1ccc(OC)c(C)c1CC2

MIC [5]: 50 µg/mL
MIC (Staphylococcus aureus [6]): 50 µg/mL
MIC (Candida albicans [7]): 100 µg/mL
MIC (Klebsiella pneumoniae [8]): inactive
SMILES: COc1ccccc1C[N+](C)(C)CSc1ccccc1.[Br-]

MIC [5]: 6.25 µg/mL (≈ 26 µM)
MIC (Klebsiella pneumoniae [9]): 50 µg/mL (≈ 208 µM)
MIC (Staphylococcus aureus [10]): 12.5 µg/mL (≈ 52 µM)
MIC (Candida albicans [7]): 50 µg/mL (≈ 208 µM)
SMILES: Cc1cc2c(cc1O)CCc1c-2ccc(O)c1C
IC50 (L1210 [11]): 10.2 µg/mL (≈ 42.4 µM)
IC50 (Homo sapiens): 9.3 µg/mL (≈ 38.7 µM)
IC50 (B16 [12]): 17.5 µg/mL (≈ 72.8 µM)

MIC (Klebsiella pneumoniae [13]): inactive
MIC [5]: 3.12 µg/mL (≈ 14.8 µM)
MIC (Staphylococcus aureus [10]): 25 µg/mL (≈ 119 µM)
MIC (Candida albicans [7]): 6.25 µg/mL (≈ 29.7 µM)
SMILES: Cc1cc2c(cc1O)CCc1ccccc1-2
IC50 (L1210 [11]): 24.5 µg/mL (≈ 117 µM)
IC50 (B16 [12]): 27.5 µg/mL (≈ 131 µM)

SMILES: C=Cc1c(C)c(O)cc2c1-c1ccc(O)c(C)c1CC2
MIC (Klebsiella pneumoniae [14]): inactive
MIC [15]: 12.5 µg/mL (≈ 46.9 µM)
IC50 (L1210 [16]): 13.8 µg/mL (≈ 51.8 µM)
MIC (Candida albicans [17]): inactive
MIC (Staphylococcus aureus [18]): 25 µg/mL (≈ 93.9 µM)
IC50 (B16 [19]): 12.5 µg/mL (≈ 46.9 µM)

MIC [5]: 25 µg/mL (≈ 111 µM)
MIC (Candida albicans [7]): 100 µg/mL (≈ 446 µM)
MIC (Staphylococcus aureus [20]): inactive
MIC (Klebsiella pneumoniae [8]): inactive
SMILES: COc1cc2c(cc1C)-c1ccccc1CC2

MIC (Klebsiella pneumoniae [21]): inactive
MIC [22]: 25 µg/mL (≈ 93.2 µM)
MIC (Staphylococcus aureus [23]): 50 µg/mL (≈ 186 µM)
MIC (Candida albicans [24]): inactive
SMILES: COC(=O)c1cc2c(cc1OC)CCc1ccccc1-2

MIC [5]: 1.56 µg/mL
MIC (Klebsiella pneumoniae [9]): 12.5 µg/mL
MIC (Staphylococcus aureus [10]): 1.56 µg/mL
MIC (Candida albicans [7]): 3.12 µg/mL
SMILES: COc1cc2c(cc1C[N+](C)(C)CSc1ccccc1)-c1ccc(OC)c(C)c1CC2.[Br-]
IC50 (L1210 [11]): 1.3 µg/mL
IC50 (Homo sapiens): 0.9 µg/mL
IC50 (B16 [12]): 0.3 µg/mL

MIC [5]: 1.56 µg/mL
MIC (Klebsiella pneumoniae [9]): 25 µg/mL
MIC (Staphylococcus aureus [10]): 1.56 µg/mL
MIC (Candida albicans [7]): 12.5 µg/mL
SMILES: COc1cc2c(cc1C[N+](C)(C)CSc1ccccc1)-c1ccccc1CC2.[Br-]
IC50 (L1210 [11]): 3.7 µg/mL
IC50 (Homo sapiens): 1.4 µg/mL
IC50 (B16 [12]): 0.5 µg/mL

MIC (Klebsiella pneumoniae [21]): inactive
MIC (Staphylococcus aureus [25]): 25 µg/mL
MIC [22]: 25 µg/mL
MIC (Candida albicans [24]): inactive
SMILES: CC[N+](CC)(CC)Cc1cc2c(cc1OC)CCc1ccccc1-2.[Br-]

MIC (Candida albicans [26]): inactive
MIC (Staphylococcus aureus [27]): 6.25 µg/mL
MIC (Klebsiella pneumoniae [28]): inactive
MIC [29]: 3.12 µg/mL
SMILES: COc1cc2c(cc1C[N+](C)(C)CSc1ccccc1)CCc1ccccc1-2.[Br-]

MIC [30]: inactive
MIC (Candida albicans [2]): inactive
MIC (Staphylococcus aureus [20]): inactive
MIC (Klebsiella pneumoniae [8]): inactive
SMILES: COc1cc2c(cc1C)-c1ccc(OC)c(C)c1CC2

MIC (Klebsiella pneumoniae [21]): inactive
MIC (Staphylococcus aureus [25]): 25 µg/mL (≈ 105 µM)
MIC [22]: 3.12 µg/mL (≈ 13.1 µM)
MIC (Candida albicans [24]): inactive
SMILES: CCc1cc2c(cc1OC)-c1ccccc1CC2
